Only some compounds are listed: those with a hit (about 2.2% of all), similar ones and a draw of the others.
Ba/F3 V617F tox – lowers viability of Ba/F3 cells expressing EpoR and JAK2V617F | AID 1446 | hit rate 1.1% among 220,000 | ATP luminescence | inhibition, % at 5.6 µM;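 active means inhibition above the campaign mean plus 3 SD over all tested compounds, cut at about 24% in these data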;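 further: cytokine-independent growth of Ba/F3 cells driven by EpoR plus mutant JAK2; 0% = DMSO-treated cells and 100% = JAK inhibitor I control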
BaF3 tox – reduces parental Ba/F3 cell viability, JAK2V617F counter-screen. CellTiter-Glo ATP luminescence. inhibition, % at 5.6 µM. hit rate 1.1% among 220,000;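 active means inhibition above a per-campaign cutoff, the mean inhibition of all tested compounds plus 3 SD, cut at about 27% in these data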;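 further: 0% = DMSO wells and 100% = JAK Inhibitor I control wells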
MT stabilize HCS – microtubule stabilization, imaging screen; HeLa tubulin immunostaining HCS, 24 h; share of cells brighter than vehicle mean+2SD; hit rate 0.83% among 200,000; AID 2205; % tubulin-high responders, % at 10 µM;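 active means plate Z-score above 3 for both tubulin-high and condensed-nucleus cell shares, with cell loss under 80%, at 10 µM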;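 further: anti alpha tubulin signal scored within the nucleus-defined area of each cell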
bCat nuc transl – modulators of beta-catenin nuclear translocation | HeLa beta-catenin nuclear translocation, immunofluorescence imaging | nuclear translocation activity, % at 5 µM | hit rate 0.3% among 190,000 | AID 1665;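 active means nuclear translocation activity above 50% at 5 µM, with a well cell count of 50 or more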;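 further: per-cell ratio of nuclear to cytoplasmic median beta-catenin stain intensity; plate controls were DMSO negative control for no effect and GSK-3 inhibitor IX positive control for full effect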
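Assay system: human HeLa cells, native beta-catenin; doses: 5 µM primary, 0.02–20 µM confirmation; incubation: compound treatment 24 h, 37°C, 5% CO2; technique: fluorescence imaging of beta-catenin antibody stain plus DAPI; measure: % activation, nuclear-to-cytoplasmic median beta-catenin signal ratio per cell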
IEC-6 cytotox – counter-screen for KLF5 inhibitors: cytotoxicity in IEC-6 cells; IEC-6 cytotoxicity, luminescence viability; inhibition, % at 5 µM; hit rate 0.78% among 290,000; AID 1825; in the data active means inhibition above about 22%;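 further: 0% = plate median of test compound wells and 100% = cytotoxic reference compound wells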
APP 5UTR inh – APP translation inhibition. SH-SY5Y APP 5'UTR-luciferase reporter, luminescence. inhibition, % at 2 µM. hit rate 0.82% among 190,000. AID 1285;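 active means inhibition above a set limit, derived from the sample mean plus 3 SD, cut at about 45% in these data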
BaF3 tox 2 – reduces parental Ba/F3 viability, JAK2V617F counter-screen; shares compounds with Ba/F3 V617F tox; CellTiter-Glo luminescence; cells kept alive by added IL-3; inhibition, % at 5.6 µM; hit rate 31% among 580; AID 1520;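 active means cell growth inhibition above the hit limit set in the earlier mutant JAK2 cell screen, cut at about 27% in these data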;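 further: plate controls were DMSO-treated cells for no effect and JAK Inhibitor I control wells for full effect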
JAK2V617F conf – Ba/F3 EpoR-JAK2V617F viability loss, confirmation | AID 1521 | CellTiter-Glo luminescence | inhibition, % at 5.6 µM | shares compounds with Ba/F3 V617F tox | hit rate 66% among 580;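 active means mean inhibition above the hit cutoff derived in the earlier primary screen, cut at about 25% in these data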;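 further: 0% = DMSO-treated cells and 100% = JAK inhibitor I control wells; higher means lower luminescence from reduced cell ATP and viability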
* marks the source's active call; other numbers are inactive results; . = not tested or not shown; ! = repeats disagree.

SMILES | Ba/F3 V617F tox | BaF3 tox | MT stabilize HCS | bCat nuc transl | IEC-6 cytotox | APP 5UTR inh | others
CCOc1ccc(N2C(=O)/C(=C/c3ccco3)C(=O)NC2=S)cc1 | . | . | . | . | 0.5 | .
O=C1NC(=S)NC(=O)C1=Cc1cccc2cc3ccccc3cc12 | -0.9 | -2.9 | . | 57.8* | -4.7 | .
O=C1/C(=C/c2ccccc2Cl)N2CCC1CC2 | -2.2 | -2.1 | . | -0.3 | 7.3 | .
O=C(Cc1ccccc1)OCCNC(=O)c1cccnc1 | 1.7 | 4.2 | 3.1 | 1.0 | 2.1 | 4.9
CCCCn1c(O)c(/C(C)=N/NC(=O)Nc2ccccc2)c(=O)[nH]c1=O | -2.5 | 1.1 | . | -1.2 | -2.9 | .
COc1ccc(C(C)=O)cc1CC(C(=O)c1ccc(F)cc1)N(C)C (configuration not stated) | 0.9 | 40.0* | 1.9 | 3.8 | -4.3 | -4.8
CCOc1ccc(-c2c(C)n(-c3ccc(OCC)cc3)c3[n+]2CCCCC3)cc1 | 99.2* | 88.6* | . | 2.3 | 45.1* | .
CC(=NCc1ccc(F)cc1)c1c(O)n(C)c(=O)n(C)c1=O | 35.4* | 30.9* | 2.6 | -3.6 | 6.8 | 11.2
C=CCN1CC[C@]23c4c5ccc(O)c4OC2C(=O)CC[C@@]3(O)C1C5 (some centres not stated) | 0.9 | -2.8 | . | 0.2 | -0.6 | .
COc1ccc(C(C)=O)cc1CC(C(=O)c1ccc(C)c(C)c1)N(C)C (configuration not stated) | -4.2 | 2.9 | 1.1 | 0.0 | 2.2 | 11.8
Cn1nc(-c2ccc(OCC(=O)N3CCN(Cc4ccccc4)CC3)cc2)c2ccccc2c1=O | 1.1 | 38.8*! | 2.0 | 1.1 | 4.9 | -16.7
O=C(N/N=C/C1C(=O)NC(=S)N(c2ccccc2)C1=O)c1cc(Br)c(O)c(Br)c1 (configuration not stated) | -2.9 | 2.7 | 4.9 | 0.1 | -5.5 | -3.0
COc1ccc2c(C)c(CCC(=O)N3C[C@H]4C[C@@H](C3)c3cccc(=O)n3C4)c(=O)oc2c1 | . | . | . | . | 6.4 | .
Cc1nc2cc(-c3ccc(Cl)cc3)nn2c(C)c1CCC(=O)N1CCC2(CC1)OCCO2 | 0.1 | 3.9 | 2.6 | . | 0.1 | 49.6*
O=c1[nH]sc2cc(F)ccc12 | 27.8* | -0.6 | 4.5 | 1.0 | 1.4 | 5.6
O=[N+]([O-])c1cc(Cl)c(O)c(-[n+]2c(-c3ccccc3)cc(-c3ccccc3)cc2-c2ccccc2)c1 | . | . | . | . | -8.5 | .
c1ccc2c(CNC3CCCCCC3)c[nH]c2c1 | 26.8* | 6.7 | 3.5 | . | -0.4 | 19.6 | BaF3 tox 2=-1.9;JAK2V617F conf=38.4*
CN(C)C(=O)Oc1ccc(OCc2nc3ccccc3[nH]2)cc1 | 24.1* | 22.8 | 6.9 | -2.3 | 13.5 | -88.4 | BaF3 tox 2=31.5*;JAK2V617F conf=33.8*
CCOc1ccc(N2C(=O)/C(=C\c3cccs3)C(=O)NC2=S)cc1 | 63.3* | 12.0 | 1.9 | -4.1 | -7.9 | 6.7 | BaF3 tox 2=-4.7;JAK2V617F conf=-4.7
COc1ccc(O)c2c(=O)c3c(OC)cc4c(c3oc12)C1C=COC1O4 (configuration not stated) | 3.9 | 7.8 | . | 0.8 | 29.9* | .
CSc1ncc(/C=C2/C(=O)NC(=O)N(c3ccc(Cl)cc3)C2=O)cn1 | 2.4 | 4.7 | 1.4 | -0.4 | -0.2 | -6.6
O=C(CCn1nc(-c2ccc(Cl)cc2)ccc1=O)N1CCC2(CC1)OCCO2 | 1.4 | 11.7 | 3.3 | -1.6 | -7.7 | -13.3
Cc1ccc(-c2nc3ccccc3c(=O)n2-c2ncccc2C)cc1 | 2.3 | 95.5* | 2.5 | 0.5 | 4.6 | 19.8
Cc1cccc(C(=O)Nc2ccc3c(c2)CC2(C(=O)N(C)C(=O)N(C)C2=O)C2CCCN32)c1 (configuration not stated) | . | . | . | . | 7.4 | .
COc1ccccc1CN1CCN(C(=O)COc2ccc3ccccc3c2)CC1 | . | . | . | . | -4.7 | .
SMILES | Ba/F3 V617F tox | BaF3 tox | MT stabilize HCS | bCat nuc transl | IEC-6 cytotox | APP 5UTR inh | others
CNCCc1c[nH]c2ccccc12 | -0.8 | 3.9 | 3.5 | -1.1 | 5.2 | 1.8
Cc1cccc(-n2c(/C=C/c3ccc([N+](=O)[O-])o3)nc3ccccc3c2=O)c1 | -3.0 | 2.2 | 14.8 | 3.0 | -7.6 | .
O=C(COc1ccc(Br)cc1)N1CCN(Cc2ccc3c(c2)OCO3)CC1 | . | . | . | . | 5.9 | .
CCOC(=O)[C@@]12C(=O)C(=O)N[C@]1(c1ccccc1)C1OCCCC12 (some centres not stated) | 3.7 | 5.0 | 2.9 | -4.0 | 8.3 | 5.6
NP(=O)(OCCCc1ccccc1)Oc1ccccc1Cl (configuration not stated) | . | . | . | . | 2.7 | .
CN1C2CCC1CC(=NO)C2 | 0.1 | -4.2 | 4.0 | -0.3 | -5.8 | -3.8
c1ccc2c(CN3CCCCCC3)c[nH]c2c1 | 62.1* | 26.2 | 1.9 | -0.3 | 0.6 | -20.4 | BaF3 tox 2=11.0;JAK2V617F conf=75.7*
O=C1Nc2ccccc2C(c2ccccc2)=NC1O (configuration not stated) | . | . | . | . | 1.9 | .
CN(C(=O)CNC(=O)OCc1ccccc1)c1ccc(Br)cc1C(=O)c1ccccc1Cl | 10.0 | 15.1 | 6.3 | 67.2* | 2.7 | 80.1*
CCN(CC)C1=NC(=[N+](CC)CC)c2ccccc21 | 79.6* | 66.2* | 3.7 | -1.4 | -1.1 | 1.2
N#CC(C#N)=C(N)c1cccnc1 | 33.9* | 16.4 | 1.5 | 0.1 | -7.7 | -12.3 | BaF3 tox 2=-4.2;JAK2V617F conf=-2.2
Cc1cc(C)c(N=Cc2c(O)[nH]c(=O)[nH]c2=O)c(C)c1 | . | . | . | . | 10.3 | .
CCc1ccccc1NC(=O)N1C[C@H]2C[C@@H](C1)c1cccc(=O)n1C2 | . | . | . | . | -0.9 | .
CC(C)CCCn1c(O)c(/C=C2/C=CC=N2)c(=O)[nH]c1=O | -0.8 | 3.9 | 31.3* | 15.5 | -0.9 | 13.5
Cc1ccc(NP(=O)(Oc2ccccc2F)Oc2ccccc2F)cc1 | -2.5 | 65.7* | 2.6 | 0.4 | -7.1 | 0.1
CN(C)c1ccc(C=C2C(=O)NC(=S)NC2=O)cc1[N+](=O)[O-] | 1.1 | 8.0 | 3.8 | 1.0 | -6.6 | -1.0
O=C1CN(O)C(c2ccccc2Cl)=c2cc(Br)ccc2=N1 | . | . | . | . | -2.5 | .
FC(F)(F)Oc1ccc(NC2=NCCCS2)cc1 | . | . | . | . | 2.7 | .
CN(C)c1ccc(-[n+]2c(-c3ccccc3)cc(-c3ccccc3)cc2-c2ccccc2)cc1 | 101.1* | 94.5* | 2.9 | 3.5 | 71.0* | 44.8
C=CCn1c(O)c(C(C)=O)c(=O)[nH]c1=O (tested in a mixture with another compound) | -0.5 | -0.2 | . | 1.6 | 0.2 | .
CN1/C(=C\C=C2C(=O)NC(=S)NC2=O)C(C)(C)c2ccccc21 | -0.7 | 1.3 | 4.6 | 0.4 | -7.3 | 18.9
O=C(Cn1cnc2ccccc2c1=O)NCC(=O)N1CCC2(CC1)OCCO2 | -0.3 | 37.2* | 2.5 | -0.9 | -0.2 | -4.8

Screening data as filed in PubChem BioAssay.
